Calls of active or inactive are those of the source. No cut-off for these calls is given here.
What was measured:
[1] = Ratio of drug uptake in SCID mouse xenograted with human HT-29 cells assessed as tumour retention to drug uptake in lung of SCID mouse xenografted with human HT-29 cells measured after 24 hrs using 177Lu labelled compound; format: ADME, tissue-based, Tumor/Lung
How it was run: (§1)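 Female SCID mice (5 weeks old) received s.c. flank HT-29 cells (5 × 10^6 in Matrigel). At ~80 mm3, two weeks later, mice were randomized and given 10 μCi (0.37 MBq) of purified 177Lu conjugate i.v. by tail vein. Mice were killed at 4, 24 or 72 h. Tissues were weighed and gamma counted as %ID/g, mean ± SD, n = 5. Tumor-to-tissue ratios were calculated.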

[2] = Ratio of drug uptake in SCID mouse xenograted with human HT-29 cells assessed as tumour retention to drug uptake in spleen of SCID mouse xenografted with human HT-29 cells measured after 72 hrs using 177Lu labelled compound; format: ADME, tissue-based, Tumor/Spleen; how it was run: as §1
[3] = target: Cathepsin B (Homo sapiens, UniProt P07858); test: Inhibition of human liver cathepsin B assessed as pseudo Michaelis-Menten constant at 10 nM using varying levels of Z-Arg-Arg-AMC as substrate measured every 5 mins for 1 hr by fluorescence assay
[4] = Drug retention in tumor lysates of mouse xenografted with human HT-29 cells assessed as macromolecule associated radioactivity at 29.6 MBq co-treated with D-lysine measured after 72 hrs using 177Lu labelled compound by gamma counter analysis relative to control; format: ADME, tissue-based, Neoplasm; details: in vivo
[5] = Drug uptake in SCID mouse xenografted with human HT-29 cells assessed as tumour retention pretreated for 1 hr with colchicine at 1 mg/kg, ip followed by 177Lu labelled compound at 0.37 MBq/mouse, iv measured at 24 hrs by gamma counter analysis; format: ADME, organism-based; details: in vivo
How it was run: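 Female SCID mice bearing s.c. flank HT-29 xenografts (5 × 10^6 cells in Matrigel, ~80 mm3). Given 10 μCi (0.37 MBq) 177Lu conjugate i.v. by tail vein; groups sacrificed at 4, 24, 72 h. Tissues weighed and gamma-counted as %ID/g, excretion as %ID; n = 5, mean ± SD. Blocking arms: colchicine 1 mg/kg i.p. beforehand, or D-lysine 40 mg/kg co-injected.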

[6] = Drug retention in tumor lysates of mouse xenografted with human HT-29 cells assessed as macromolecule associated radioactivity at 29.6 MBq measured after 72 hrs using 177Lu labelled compound by gamma counter analysis relative to control; format: ADME, tissue-based, Neoplasm; details: in vivo
How it was run: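 HT-29 xenograft mice given 800 μCi (29.6 MBq) 177Lu conjugate i.v. and killed at 72 h. Tumor, liver and kidney homogenized in RIPA with protease inhibitor and supernatants run on SDS-PAGE autoradiography. Other supernatant aliquots filtered through 10 kDa MWCO devices to give the % macromolecule-associated radioactivity; n = 3.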

[7] = Drug retention in human HT-29 cells assessed as increase in mean fluorescence intensity at 5 uM incubated for 2 hrs and measured at 24 hrs using natEu labelled compound by lysotracker green staining based confocal microscopic analysis; format: ADME, cell-based; details: ht-29, 2 h
How it was run: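 HT-29 cells (1.25 × 10^5/well) loaded with natEu conjugate (5 μM), washed, then chased in fresh medium up to 24 h. Lysotracker Green (100 nM) applied 2 h before each read; cells fixed and imaged confocally at 405/488 nm. Per-cell mean fluorescence and Lysotracker co-localization quantified.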

[8] = Drug uptake in stomach of SCID mouse xenografted with human HT-29 cells using 177Lu labelled compound at 0.37 MBq/mouse, iv co-treated with D-lysine at 40 mg/kg measured at 24 hrs by gamma counter analysis; format: ADME, organism-based; details: in vivo
How it was run: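 HT-29 s.c. xenografts in female SCID mice. 177Lu conjugate given i.v. by tail vein at 10 μCi (0.37 MBq)/mouse, co-injected with D-lysine 40 mg/kg. Tissues were taken at 24 h, weighed and gamma counted. Uptake expressed as %ID/g (n = 5, mean ± SD); tumor-to-tissue ratios derived from these values.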

[9] = Drug uptake in heart of SCID mouse xenografted with human HT-29 cells pretreated for 1 hr with colchicine at 1 mg/kg, ip followed by 177Lu labelled compound at 0.37 MBq/mouse, iv measured at 24 hrs by gamma counter analysis; format: ADME, organism-based; details: in vivo
How it was run: (§2)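 HT-29 flank xenografts in female SCID mice (5 × 10^6 cells in Matrigel, about 80 mm3). Colchicine 1 mg/kg was given i.p. before a tail-vein injection of 10 μCi (0.37 MBq) of purified 177Lu-conjugate. Tissues were taken at 24 h, weighed and gamma-counted as %ID/g; mean ± SD, n = 5.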

[10] = target: T1, Procathepsin L (Homo sapiens, UniProt P07711); test: Binding affinity to human liver cathepsin L assessed as protein-conjugate adduct formation at 0.74 MBq incubated for 30 mins in presence of DOTA-beta-ala-[N-alpha-Me8, Dmt11, Tle12] NT6-13 using 177Lu labelled compound by SDS-PAGE analysis; details: 0.74 M
T1 sequence (P07711 114-333 limits assumed): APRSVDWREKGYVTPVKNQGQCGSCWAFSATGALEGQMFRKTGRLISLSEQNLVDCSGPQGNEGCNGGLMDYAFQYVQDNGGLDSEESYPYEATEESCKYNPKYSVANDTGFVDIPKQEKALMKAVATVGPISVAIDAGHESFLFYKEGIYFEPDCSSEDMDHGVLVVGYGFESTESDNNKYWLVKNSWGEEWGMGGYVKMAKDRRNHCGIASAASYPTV
How it was run: (§3)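 Purified human liver CatB or CatL (3 nM) in 50 mM sodium acetate/1 mM EDTA pH 5.0 incubated 30 min with 177Lu conjugate (500,000 cpm) in Tris/MgCl2/DTT buffer pH 5.5, alone or with E-64 (10 μM) or N1 (20 μM). Mixtures heated 85 °C 2 min, run on 16% tris-glycine gel at 110 V for 90 min, and read by phosphor autoradiography.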

[11] = target: T1, Procathepsin L; test: Binding affinity to human liver cathepsin L assessed as protein-conjugate adduct formation at 0.74 MBq incubated for 30 mins in presence of E-64 using 177Lu labelled compound by SDS-PAGE analysis; details: 0.74 M; how it was run: as §3
[12] = Drug uptake in lung of SCID mouse xenografted with human HT-29 cells pretreated for 1 hr with colchicine at 1 mg/kg, ip followed by 177Lu labelled compound at 0.37 MBq/mouse, iv measured at 24 hrs by gamma counter analysis; format: ADME, organism-based; details: in vivo; how it was run: as §2
[13] = Drug uptake in heart of SCID mouse xenografted with human HT-29 cells using 177Lu labelled compound at 0.37 MBq/mouse, iv co-treated with D-lysine at 40 mg/kg measured at 24 hrs by gamma counter analysis; format: ADME, organism-based; details: in vivo
How it was run: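 Female SCID mice bore s.c. HT-29 xenografts (5 × 10^6 cells in Matrigel, about 80 mm3). D-lysine 40 mg/kg was co-injected i.v. with 10 μCi (0.37 MBq) of purified 177Lu-conjugate. Tissues were harvested at 24 h, weighed and gamma-counted, reported as %ID/g; mean ± SD, n = 5.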

[14] = Drug uptake in kidney of SCID mouse xenografted with human HT-29 cells pretreated for 1 hr with colchicine at 1 mg/kg, ip followed by 177Lu labelled compound at 0.37 MBq/mouse, iv measured at 24 hrs by gamma counter analysis; format: ADME, organism-based; details: in vivo; how it was run: as §2

| Ratio [1] | Ratio [2] | K [3] [µM] | Drug uptake [4] [%] | Drug uptake [5] [% ID/g] | Drug uptake [6] [%] | Drug uptake [7] | Drug uptake [8] [% ID/g] | Drug uptake [9] [% ID/g] | Activity [10] | Activity [11] | Drug uptake [12] [% ID/g] | Drug uptake [13] [% ID/g] | Drug uptake [14] [% ID/g] | SMILES |
| --- | --- | --- | --- | --- | --- | --- | --- | --- | --- | --- | --- | --- | --- | --- |
| 2.2 | 0.28 | – | – | – | – | – | – | – | – | – | – | – | – | Cc1cc(C)c(C(=O)OCC(=O)[C@H](CCCCNC(=O)CNC(=O)[C@@H](CO)NC(=O)[C@@H](CO)NC(=O)[C@@H](CO)NC(=O)Cn2cc(C[C@H](NC(=O)CN3CCN(CC(=O)O)CCN(CC(=O)O)CCN(CC(=O)O)CC3)C(=O)N[C@H](CO)C(=O)N[C@H](CO)C(=O)N[C@H](CO)C(=O)N[C@@H](CCCCN)C(=O)N3CCC[C@H]3C(=O)N(C)[C@@H](CCCNC(=N)N)C(=O)N[C@@H](CCCNC(=N)N)C(=O)N3CCC[C@H]3C(=O)N[C@@H](Cc3c(C)cc(O)cc3C)C(=O)N[C@H](C(=O)N[C@@H](CC(C)C)C(=O)O)C(C)(C)C)nn2)NC(=O)[C@H](Cc2ccccc2)NC(=O)OCc2ccccc2)c(C)c1 |
| – | – | 182 | – | – | – | – | – | – | – | – | – | – | – | Cc1cc(O)cc(C)c1C[C@H](NC(=O)[C@@H]1CCCN1C(=O)[C@H](CCCNC(=N)N)NC(=O)[C@H](CCCNC(=N)N)N(C)C(=O)[C@@H]1CCCN1C(=O)[C@H](CCCCN)NC(=O)[C@@H](CO)NC(=O)[C@@H](CO)NC(=O)[C@@H](CO)NC(=O)[C@H](Cc1cn(CCNC(=O)[C@H](CCCNC(=N)N)NC(=O)[C@H](CC(C)C)NC(=O)CCC(=O)O)nn1)NC(=O)CN1CCN(CC(=O)O)CCN(CC(=O)O)CCN(CC(=O)O)CC1)C(=O)N[C@H](C(=O)N[C@@H](CC(C)C)C(=O)O)C(C)(C)C |
| 15 | 2.4 | – | 80 | 1.7 | 80 | Active | 0.21 | 0.2 | Active | inactive | 3.2 | 0.14 | 26 | Cc1cc(O)cc(C)c1C[C@H](NC(=O)[C@@H]1CCCN1C(=O)[C@H](CCCNC(=N)N)NC(=O)[C@H](CCCNC(=N)N)N(C)C(=O)[C@@H]1CCCN1C(=O)[C@H](CCCCN)NC(=O)[C@@H](CO)NC(=O)[C@@H](CO)NC(=O)[C@@H](CO)NC(=O)[C@H](Cc1cn(CCNC(=O)[C@H](CCCNC(=N)N)NC(=O)[C@H](CC(C)C)NC(=O)C2OC2C(=O)O)nn1)NC(=O)CN1CCN(CC(=O)O)CCN(CC(=O)O)CCN(CC(=O)O)CC1)C(=O)N[C@H](C(=O)N[C@@H](CC(C)C)C(=O)O)C(C)(C)C (stereo partly specified) |

Reference: ChEMBL document CHEMBL4350999, “Enhanced tumor retention of NTSR1-targeted agents by employing a hydrophilic cysteine cathepsin inhibitor” (Eur J Med Chem, 2019)
